# According to ChEMBL document CHEMBL4043192, “The discovery of IDX21437: Design, synthesis and antiviral evaluation of 2'-α-chloro-2'-β-C-methyl branched uridine pronucleotides as potent liver-targeted HCV polymerase inhibitors” (Bioorg Med Chem Lett, 2017):
# How the values were obtained:
# [1] = system: Hepatitis C virus subtype 1b; test: Selectivity ratio of IC50 for HCV genotype 1b NS5B RNA dependent RNA polymerase S282T mutant to IC50 for wild-type HCV genotype 1b NS5B RNA dependent RNA polymerase
# [2] = target: RNA-directed RNA polymerase (Hepacivirus hominis, UniProt O39930, S282T); test: Inhibition of HCV genotype 1b NS5B RNA dependent RNA polymerase S282T mutant; parameters: species or system Hepatitis C virus subtype 1b
# [3] = Inhibition of wild-type HCV genotype 1b NS5B RNA dependent RNA polymerase; parameters: species or system Hepatitis C virus subtype 1b
# Summary of the method: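 Biochemical assay using wild-type genotype 1b HCV NS5B polymerase. IC50 was derived from percent inhibition versus concentration data.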
# [4] = target: DNA polymerase beta (Homo sapiens, UniProt P06746); test: Inhibition of human DNA polymerase beta
# Summary of the method: (§1)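 Biochemical enzyme inhibition assays across a panel of polymerases. IC50 was derived from percent inhibition versus concentration data.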
# [5] = Inhibition of HCV genotype 4a NS5B RNA dependent RNA polymerase assessed as reduction in [33P]-labeled nucleotide incorporation in to RNA template after 2 hrs by liquid scintillation counting method; parameters: species or system Hepatitis C virus subtype 4a; summary of the method: as §1
# [6] = Half life in human hepatocytes; format: ADME, cell-based, Hepatocyte
# [7] = Inhibition of HCV genotype 5a NS5B RNA dependent RNA polymerase assessed as reduction in [33P]-labeled nucleotide incorporation in to RNA template after 2 hrs by liquid scintillation counting method; parameters: species or system Hepatitis C virus subtype 5a; summary of the method: as §1
# [8] = Inhibition of HCV genotype 2a NS5B RNA dependent RNA polymerase assessed as reduction in [33P]-labeled nucleotide incorporation in to RNA template after 2 hrs by liquid scintillation counting method; parameters: species or system Hepatitis C virus subtype 2a; summary of the method: as §1
# [9] = target: T1, DNA polymerase alpha catalytic subunit (Homo sapiens, UniProt P09884); test: Inhibition of human DNA polymerase alpha; summary of the method: as §1
# T1 sequence (P09884 whole entry): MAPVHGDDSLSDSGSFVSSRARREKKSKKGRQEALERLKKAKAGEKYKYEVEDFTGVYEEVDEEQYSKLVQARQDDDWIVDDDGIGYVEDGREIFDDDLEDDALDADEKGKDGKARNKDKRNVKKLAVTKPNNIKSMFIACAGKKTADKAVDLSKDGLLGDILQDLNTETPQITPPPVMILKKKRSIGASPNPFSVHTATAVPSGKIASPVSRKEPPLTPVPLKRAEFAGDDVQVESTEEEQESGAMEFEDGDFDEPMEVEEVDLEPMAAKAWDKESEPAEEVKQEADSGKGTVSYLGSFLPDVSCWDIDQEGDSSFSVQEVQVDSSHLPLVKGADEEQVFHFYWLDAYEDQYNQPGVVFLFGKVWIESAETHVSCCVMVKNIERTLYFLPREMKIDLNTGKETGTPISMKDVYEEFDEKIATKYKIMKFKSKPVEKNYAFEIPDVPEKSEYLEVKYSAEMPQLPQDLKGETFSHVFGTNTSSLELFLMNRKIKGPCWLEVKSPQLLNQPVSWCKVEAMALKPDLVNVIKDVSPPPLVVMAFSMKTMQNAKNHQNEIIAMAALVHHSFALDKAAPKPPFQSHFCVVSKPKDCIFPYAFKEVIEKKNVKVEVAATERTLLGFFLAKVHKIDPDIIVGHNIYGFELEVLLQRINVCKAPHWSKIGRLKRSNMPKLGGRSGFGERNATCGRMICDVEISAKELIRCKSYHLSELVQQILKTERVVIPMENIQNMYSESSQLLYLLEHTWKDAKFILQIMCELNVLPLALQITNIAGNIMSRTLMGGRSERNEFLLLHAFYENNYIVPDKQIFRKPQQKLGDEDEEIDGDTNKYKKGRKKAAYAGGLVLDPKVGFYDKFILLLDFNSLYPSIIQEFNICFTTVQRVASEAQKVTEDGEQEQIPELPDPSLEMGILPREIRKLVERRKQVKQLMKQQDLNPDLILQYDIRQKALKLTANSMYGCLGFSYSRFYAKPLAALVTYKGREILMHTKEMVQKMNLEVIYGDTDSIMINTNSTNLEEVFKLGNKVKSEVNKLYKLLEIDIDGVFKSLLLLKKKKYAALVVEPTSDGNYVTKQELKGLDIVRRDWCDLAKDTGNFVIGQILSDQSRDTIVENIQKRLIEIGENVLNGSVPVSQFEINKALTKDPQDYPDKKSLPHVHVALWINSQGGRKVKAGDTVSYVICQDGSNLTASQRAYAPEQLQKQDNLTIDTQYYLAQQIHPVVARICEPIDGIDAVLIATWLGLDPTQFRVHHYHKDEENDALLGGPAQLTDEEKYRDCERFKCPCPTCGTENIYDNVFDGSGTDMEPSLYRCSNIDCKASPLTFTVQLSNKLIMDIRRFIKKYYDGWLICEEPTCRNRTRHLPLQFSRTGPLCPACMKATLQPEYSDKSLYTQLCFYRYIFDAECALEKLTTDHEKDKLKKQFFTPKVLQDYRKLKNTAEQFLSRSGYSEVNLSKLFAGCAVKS
# [10] = target: DNA-directed RNA polymerase, mitochondrial (Homo sapiens, UniProt O00411); test: Inhibition of human mitochondrial RNA polymerase; summary of the method: as §1
# [11] = Inhibition of human RNA polymerase 2; summary of the method: as §1
# [12] = Inhibition of HCV genotype 1a NS5B RNA dependent RNA polymerase assessed as reduction in [33P]-labeled nucleotide incorporation in to RNA template after 2 hrs by liquid scintillation counting method; parameters: species or system Hepatitis C virus subtype 1a; summary of the method: as §1
# [13] = Inhibition of HCV genotype 3a NS5B RNA dependent RNA polymerase assessed as reduction in [33P]-labeled nucleotide incorporation in to RNA template after 2 hrs by liquid scintillation counting method; parameters: species or system Hepatitis C virus subtype 3a; summary of the method: as §1
# [14] = Inhibition of HCV genotype 6a NS5B RNA dependent RNA polymerase assessed as reduction in [33P]-labeled nucleotide incorporation in to RNA template after 2 hrs by liquid scintillation counting method; parameters: species or system Hepatitis C virus subtype 6a; summary of the method: as §1
# [15] = Inhibition of human DNA polymerase gamma; summary of the method: as §1
# [16] = system: Hepatitis C virus; test: Antiviral activity against HCV genotype 1b Con1 expressing NS3 protease infected in human Huh-7 cells assessed as reduction in viral RNA replication after 72 hrs by luciferase reporter gene assay; format: functional, cell-based, Hepacivirus hominis; settings: genotype 1b Con1, Huh-7, 72 h
# [17] = Cytotoxicity against human HuH7 cells assessed as reduction in cell viability; format: cell-based, Huh-7
# [18] = target: Cytochrome P450 3A5 (Homo sapiens, UniProt P20815); test: Drug metabolism assessed as CYP3A5 (unknown origin)-mediated (R)-2-((R)-(((2R,3R,4R,5R)-4-chloro-5-(2,4-dioxo-3,4-dihydropyrimidin-1(2H)-yl)-3-hydroxy-4-methyltetrahydrofuran-2-yl)methoxy)(phenoxy)phosphorylamino)propanoic acid metabolite formation; format: ADME
# [19] = Selectivity index, ratio of CC50 for human Huh-7 cells to EC50 for HCV genotype 1b Con1 expressing NS3 protease
# Summary of the method: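 Selectivity index = CC50/EC50. EC50 from a luciferase-read Con1 subgenomic replicon assay in Huh-7 (GS4.1) cells.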
# [20] = system: Liver; test: Dose normalized AUC (0 to 24 hrs) in mouse liver assessed as 2'-C-MeUTP level at 10 mg/kg, po administered as single dose; format: ADME, organism-based; settings: in vivo
# Summary of the method: (§2)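 Mice given a single oral 10 mg/kg dose. Triphosphate measured in liver and parent nucleoside in plasma. AUC expressed as dose-normalized AUC (AUC per mg/kg).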
# [21] = target: Cytochrome P450 3A4 (Homo sapiens, UniProt P08684); test: Drug metabolism assessed as CYP3A4 (unknown origin)-mediated (R)-2-((R)-(((2R,3R,4R,5R)-4-chloro-5-(2,4-dioxo-3,4-dihydropyrimidin-1(2H)-yl)-3-hydroxy-4-methyltetrahydrofuran-2-yl)methoxy)(phenoxy)phosphorylamino)propanoic acid metabolite formation; format: ADME
# [22] = system: Hepatitis C virus; test: Antiviral activity against HCV genotype 1b Con1 infected in human Huh-7 cells over-expressing CES1; format: functional, cell-based, Hepacivirus hominis; settings: genotype 1b Con1, Huh-7
# Summary of the method: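 Transient HCV replicon assay in cells transfected to overexpress CES1; EC50 from inhibition versus concentration data.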
# [23] = system: Plasma; test: Dose normalized AUC (0 to 24 hrs) in mouse plasma assessed as 2'-C-MeU level at 10 mg/kg, po administered as single dose; format: ADME, organism-based; settings: in vivo; summary of the method: as §2
# RNA-directed RNA polymerase, sequence (O39930 entry or part of it S282T): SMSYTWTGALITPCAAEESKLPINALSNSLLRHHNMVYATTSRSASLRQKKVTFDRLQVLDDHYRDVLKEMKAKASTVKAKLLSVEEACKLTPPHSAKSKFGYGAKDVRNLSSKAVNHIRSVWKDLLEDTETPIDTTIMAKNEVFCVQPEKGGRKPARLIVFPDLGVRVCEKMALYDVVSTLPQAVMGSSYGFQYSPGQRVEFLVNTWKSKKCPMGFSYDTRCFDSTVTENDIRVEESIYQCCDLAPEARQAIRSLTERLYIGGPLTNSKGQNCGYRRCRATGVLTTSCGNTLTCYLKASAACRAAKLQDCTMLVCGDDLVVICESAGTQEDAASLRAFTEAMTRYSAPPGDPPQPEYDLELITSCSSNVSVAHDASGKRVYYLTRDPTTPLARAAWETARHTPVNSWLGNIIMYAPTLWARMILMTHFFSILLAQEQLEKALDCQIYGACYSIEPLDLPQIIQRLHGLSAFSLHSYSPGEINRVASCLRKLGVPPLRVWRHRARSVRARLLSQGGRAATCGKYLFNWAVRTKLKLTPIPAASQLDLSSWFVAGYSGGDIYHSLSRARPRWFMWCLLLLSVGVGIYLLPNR
# DNA-directed RNA polymerase, mitochondrial, sequence (O00411 whole entry): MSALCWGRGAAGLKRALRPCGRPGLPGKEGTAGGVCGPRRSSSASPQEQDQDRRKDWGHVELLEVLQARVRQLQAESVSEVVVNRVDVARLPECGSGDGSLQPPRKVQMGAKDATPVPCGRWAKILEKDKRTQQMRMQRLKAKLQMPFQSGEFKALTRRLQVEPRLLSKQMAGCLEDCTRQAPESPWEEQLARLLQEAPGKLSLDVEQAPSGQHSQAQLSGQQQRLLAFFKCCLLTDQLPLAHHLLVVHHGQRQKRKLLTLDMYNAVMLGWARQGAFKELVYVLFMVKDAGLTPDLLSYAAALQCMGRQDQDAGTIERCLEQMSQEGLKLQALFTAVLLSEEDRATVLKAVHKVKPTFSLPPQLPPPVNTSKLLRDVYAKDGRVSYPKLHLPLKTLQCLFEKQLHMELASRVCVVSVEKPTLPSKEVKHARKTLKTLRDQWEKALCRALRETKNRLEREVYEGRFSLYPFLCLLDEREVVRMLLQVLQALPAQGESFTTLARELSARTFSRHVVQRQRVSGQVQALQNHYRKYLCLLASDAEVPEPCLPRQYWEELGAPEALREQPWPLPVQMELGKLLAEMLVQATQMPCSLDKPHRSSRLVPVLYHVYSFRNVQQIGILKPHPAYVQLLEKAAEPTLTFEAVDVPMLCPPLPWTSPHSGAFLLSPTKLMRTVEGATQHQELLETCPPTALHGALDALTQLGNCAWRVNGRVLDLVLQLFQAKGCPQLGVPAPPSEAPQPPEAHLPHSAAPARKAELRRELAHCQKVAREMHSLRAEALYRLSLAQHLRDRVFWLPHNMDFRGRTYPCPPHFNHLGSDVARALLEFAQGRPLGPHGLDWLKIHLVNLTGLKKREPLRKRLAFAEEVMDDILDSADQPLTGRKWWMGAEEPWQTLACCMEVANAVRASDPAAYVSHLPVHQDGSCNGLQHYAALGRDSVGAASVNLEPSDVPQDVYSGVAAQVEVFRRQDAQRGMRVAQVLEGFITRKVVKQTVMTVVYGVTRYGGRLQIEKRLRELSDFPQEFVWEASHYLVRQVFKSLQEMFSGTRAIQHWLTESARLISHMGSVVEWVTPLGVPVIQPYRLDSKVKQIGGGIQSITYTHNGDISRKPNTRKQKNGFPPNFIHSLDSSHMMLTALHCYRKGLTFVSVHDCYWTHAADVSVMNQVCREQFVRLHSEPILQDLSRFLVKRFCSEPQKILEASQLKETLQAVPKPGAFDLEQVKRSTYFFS
# Cytochrome P450 3A4, sequence (P08684 whole entry): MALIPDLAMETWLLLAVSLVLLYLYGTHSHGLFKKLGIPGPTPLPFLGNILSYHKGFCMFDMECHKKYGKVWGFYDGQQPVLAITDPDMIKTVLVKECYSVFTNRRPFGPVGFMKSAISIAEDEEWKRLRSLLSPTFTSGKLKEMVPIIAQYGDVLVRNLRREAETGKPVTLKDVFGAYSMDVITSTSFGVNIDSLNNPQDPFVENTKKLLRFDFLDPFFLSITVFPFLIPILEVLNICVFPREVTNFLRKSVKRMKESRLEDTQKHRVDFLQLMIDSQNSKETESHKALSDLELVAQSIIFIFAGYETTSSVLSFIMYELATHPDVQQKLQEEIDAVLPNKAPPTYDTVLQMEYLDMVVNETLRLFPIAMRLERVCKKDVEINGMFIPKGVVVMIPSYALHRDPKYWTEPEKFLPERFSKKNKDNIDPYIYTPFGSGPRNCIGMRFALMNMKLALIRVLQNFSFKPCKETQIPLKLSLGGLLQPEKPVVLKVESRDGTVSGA
# Cytochrome P450 3A5, sequence (P20815 whole entry): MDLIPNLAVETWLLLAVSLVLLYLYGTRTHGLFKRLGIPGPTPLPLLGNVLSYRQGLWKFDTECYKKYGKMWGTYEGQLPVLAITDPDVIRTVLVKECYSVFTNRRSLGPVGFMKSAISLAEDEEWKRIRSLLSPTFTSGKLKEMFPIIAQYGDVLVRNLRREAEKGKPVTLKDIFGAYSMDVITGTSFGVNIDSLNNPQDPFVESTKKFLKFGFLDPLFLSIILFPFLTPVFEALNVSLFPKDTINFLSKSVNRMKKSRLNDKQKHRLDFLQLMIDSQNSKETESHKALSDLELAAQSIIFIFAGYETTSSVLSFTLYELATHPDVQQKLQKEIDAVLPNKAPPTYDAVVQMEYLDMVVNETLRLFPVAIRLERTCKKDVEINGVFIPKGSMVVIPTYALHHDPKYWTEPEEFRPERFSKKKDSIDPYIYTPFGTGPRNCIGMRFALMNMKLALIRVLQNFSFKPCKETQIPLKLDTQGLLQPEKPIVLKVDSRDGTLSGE
SMILES,EC50 [16] [nM],Ratio CC50/EC50 [19],AUC/dose [20] [pmol·h/g],AUC/dose [23] [pmol·h/mL],further results
C[C@@]1(F)[C@H](O)[C@@H](COP(=O)(O)OP(=O)(O)OP(=O)(O)O)O[C@H]1n1ccc(=O)[nH]c1=O [GS-461203],–,–,–,–,Ratio IC50 [1]: 7.7; IC50 [2]: 606 nM; IC50 [3]: 79 nM
C[C@@]1(Cl)[C@H](O)[C@@H](COP(=O)(O)OP(=O)(O)OP(=O)(O)O)O[C@H]1n1ccc(=O)[nH]c1=O [4A-TP],–,–,–,–,Ratio IC50 [1]: 6.1; IC50 [4]: > 500000 nM; IC50 [2]: 944 nM; IC50 [5]: 150 nM; half-life [6]: > 18 h; IC50 [7]: 230 nM; IC50 [8]: 250 nM; IC50 [9]: > 500000 nM; IC50 [3]: 154 nM; IC50 [10]: > 500000 nM; IC50 [11]: > 500000 nM; IC50 [12]: 140 nM; IC50 [13]: 160 nM; IC50 [14]: 100 nM; IC50 [15]: 95000 nM
C[C@@]1(F)[C@H](O)[C@@H](CO)O[C@H]1n1ccc(=O)[nH]c1=O,50000,–,–,–,CC50 [17]: > 100000 nM
CC(C)OC(=O)[C@@H](C)N[P@@](=O)(OC[C@H]1O[C@@H](n2ccc(=O)[nH]c2=O)[C@](C)(Cl)[C@@H]1O)Oc1ccccc1 [UPRIFOSBUVIR],56800,>2,6200,1400,Drug metabolism [18]: Metabolite_Detected; Drug metabolism [21]: Metabolite_Detected; EC50 [22]: 323 nM
C[C@@]1(O)[C@H](O)[C@@H](COP(=O)(O)OP(=O)(O)OP(=O)(O)O)O[C@H]1n1ccc(=O)[nH]c1=O,–,–,–,–,IC50 [3]: 81 nM
C[C@@]1(O)[C@H](O)[C@@H](CO)O[C@H]1n1ccc(=O)[nH]c1=O,30000,–,–,–,CC50 [17]: > 100000 nM
CCOC(=O)[C@H](C)N[P@@](=O)(OC[C@H]1O[C@@H](n2ccc(=O)[nH]c2=O)[C@](C)(Cl)[C@@H]1O)Oc1ccccc1,845,>118,840,1100,–
C[C@H](N[P@](=O)(OC[C@H]1O[C@@H](n2ccc(=O)[nH]c2=O)[C@](C)(Cl)[C@@H]1O)Oc1ccccc1)C(=O)OCc1ccccc1,71,>1408,850,2500,–
CC(C)OC(=O)[C@H](C)N[P@](=O)(OC[C@H]1O[C@@H](n2ccc(=O)[nH]c2=O)[C@](C)(F)[C@@H]1O)Oc1ccccc1 [SOFOSBUVIR],284,>352,310,330,EC50 [22]: 552 nM
CC(C)OC(=O)[C@@H](C)N[P@@]1(=O)OC[C@H]2O[C@@H](n3ccc(=O)[nH]c3=O)[C@](C)(Cl)[C@@H]2O1,31800,>3,2400,770,–
C[C@@]1(Cl)[C@H](O)[C@@H](CO)O[C@H]1n1ccc(=O)[nH]c1=O,57000,–,–,–,CC50 [17]: > 100000 nM
C[C@@H](N[P@@](=O)(OC[C@H]1O[C@@H](n2ccc(=O)[nH]c2=O)[C@](C)(Cl)[C@@H]1O)Oc1ccccc1)C(=O)OCc1ccccc1,4280,>23,5600,1400,–
CCOC(=O)[C@H](C)N[P@](=O)(OC[C@H]1O[C@@H](n2ccc(=O)[nH]c2=O)[C@](C)(Cl)[C@@H]1O)Oc1ccccc1,257,>389,400,1100,–
CCCCOC(=O)[C@@H](C)N[P@@](=O)(OC[C@H]1O[C@@H](n2ccc(=O)[nH]c2=O)[C@](C)(Cl)[C@@H]1O)Oc1ccccc1,2180,>46,8400,1700,–
CCOC(=O)[C@H](CC(C)C)N[P@@](=O)(OC[C@H]1O[C@@H](n2ccc(=O)[nH]c2=O)[C@](C)(Cl)[C@@H]1O)Oc1ccccc1,2490,>40,220,940,–
